Activity calls are given as the source filed them. The rule behind the calls is not given here.
Assays:
[1] = tested on: Alpha-2 adrenergic receptor (Rattus norvegicus); test: Antagonist activity at alpha2 adrenoreceptor in rat brain cortical membranes assessed as inhibition of [3H]-RX821002 binding to receptor after 45 mins by competition assay in presence of GTP
[2] = target: T1, 5-hydroxytryptamine receptor 1A (Rattus norvegicus) (UniProt P19327); test: Partial agonist activity at 5HT1A receptor in rat brain hippocampal membranes assessed as inhibition of [3H]-8-OH-DPAT binding to receptor after 15 mins by competition assay; assay type: cell membranes
T1 sequence (whole entry): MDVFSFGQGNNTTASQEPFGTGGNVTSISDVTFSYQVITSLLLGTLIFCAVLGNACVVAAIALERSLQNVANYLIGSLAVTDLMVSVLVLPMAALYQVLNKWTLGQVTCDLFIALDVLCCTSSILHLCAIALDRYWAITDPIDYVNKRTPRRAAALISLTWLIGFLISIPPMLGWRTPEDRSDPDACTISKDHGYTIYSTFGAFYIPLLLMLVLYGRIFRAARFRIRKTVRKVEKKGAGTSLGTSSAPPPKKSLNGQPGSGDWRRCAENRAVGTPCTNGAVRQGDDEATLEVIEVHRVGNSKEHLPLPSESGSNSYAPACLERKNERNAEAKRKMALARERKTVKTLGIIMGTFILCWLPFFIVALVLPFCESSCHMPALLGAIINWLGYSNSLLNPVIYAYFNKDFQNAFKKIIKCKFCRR
Summary of the method: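 Hippocampal membranes, 40 µg protein, incubated with 1 nM [3H]-8-OH-DPAT at 37 °C for 15 min under yellow light. Buffer was 50 mM Tris-HCl pH 7.4 with 1 mM CaCl2, 1 mM MnCl2 and pargyline. Non-specific binding was defined with 5-HT. Filters were soaked in 0.5% polyethyleneimine. IC50 came from nonlinear regression fitted with one or two sites. Ki by Cheng-Prusoff, using Kd from saturation experiments.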

[3] = tested on: Mus musculus; test: Toxicity in CF1 mouse assessed as effect on locomotor activity measuring number of crossings at 1 to 3 mg/kg, ip administered 30 mins prior ketamine challenge measured for 20 mins post challenge; assay type: organism-based; set-up: dose 1-3 mg/kg, route intraperitoneal; conditions: in vivo
[4] = tested on: Mus musculus; test: Antipsychotic activity in ip dosed CF1 mouse assessed as prevention of ketamine-induced hyperlocomotion compound administered 30 mins prior ketamine challenge measured for 20 mins post challenge; assay type: functional, organism-based
Summary of the method: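 Mice were pretreated (reference drug orally after 2 h fast; test compound i.p.) and placed in the arena centre. Ketamine 10 mg/kg s.c. was given 30 min later. A blinded observer counted total square crossings over 20 min in a dimly lit room. n = 7–8. Analysed by one-way ANOVA with Newman-Keuls post hoc test.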

inhibition [1]: Active | inhibition [2]: Active
Compound: Clc1ccc(-n2cc(CCCCN3CCN(c4ccccc4)CC3)cn2)cc1
Activity [3]: Non-toxic | Activity [4]: Dose-dependent effect

Reference: ChEMBL document CHEMBL2412990, “Synthesis and pharmacological evaluation of new N-phenylpiperazine derivatives designed as homologues of the antipsychotic lead compound LASSBio-579” (Eur J Med Chem, 2013)
